Here are results for 20 compounds from ChEMBL document CHEMBL3407377, “Synthesis and pharmacological evaluation of benzannulated derivatives as potent and selective sigma-1 protein ligands” (Eur J Med Chem, 2015).

The target of assay [1] is Sigma non-opioid intracellular receptor 1 (Homo sapiens, UniProt Q99720). The experiment in a line: Displacement of [3H](+)Pentazocine from sigma 1 receptor in human Jurkat cells after 120 mins by liquid scintillation counting analysis. In kind it is cell-based. Background: In a radioligand displacement assay an active substance lowers the binding of a labelled ligand.

Assay [2] is described as follows: Cytotoxicity against human SH-SY5Y cells assessed as cell viability after 72 hrs by MTT assay. It is filed as cell-based. The essentials:
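Human neuroblastoma SY5Y cells were exposed to a range of concentrations up to 100 μM. Viability was read by colorimetric MTT assay, and the IC50 was taken from it.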

In assay [3] the test system is Jurkat. The experiment in a line: Selectivity ratio of Ki for sigma2 receptor in human Jurkat cells to Ki for sigma1 receptor human Jurkat cells. It is filed as cell-based. The essentials:
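Both affinities came from radioligand competition on Jurkat cell membranes. S1R used [3H](+)-pentazocine. S2R used [3H]-DTG with excess unlabelled (+)-pentazocine. Ki values were derived from IC50s, and the ratio was calculated as Ki(S2R)/Ki(S1R).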

Assay [4] in a line: Ratio of IC50 for human SY5Y cells to Ki for sigma 1 receptor in human Jurkat cells. The essentials: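 Selectivity index was calculated as the SY5Y cytotoxicity IC50 divided by the S1R Ki. The IC50 came from a colorimetric MTT viability assay on human neuroblastoma SY5Y cells dosed up to 100 μM. The Ki came from [3H](+)-pentazocine competition binding on Jurkat cell membranes.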

Each structure is given as a SMILES string.

Sequence of Sigma non-opioid intracellular receptor 1 (Q99720 whole entry): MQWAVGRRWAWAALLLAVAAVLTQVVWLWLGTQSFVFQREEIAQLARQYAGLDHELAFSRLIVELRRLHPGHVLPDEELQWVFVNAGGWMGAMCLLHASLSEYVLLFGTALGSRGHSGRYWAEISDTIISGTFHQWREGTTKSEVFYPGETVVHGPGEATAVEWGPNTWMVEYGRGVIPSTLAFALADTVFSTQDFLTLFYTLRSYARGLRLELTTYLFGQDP

As a reminder, the Ki is a measure of affinity in units of concentration, obtained from inhibition or displacement. A low value points to a stronger hold on the target. The IC50 is the concentration needed to halve the response being measured. On to `O=c1oc2cc(Br)ccc2n1CCCN1Cc2ccccc2C1`, for which, in assay [1], the Ki was above 0.1 µM. Moreover, the IC50 in assay [2] is above 100 µM.

The compound `CN(CCCN1C(=O)COc2ccc(Br)cc21)Cc1ccccc1` displayed a Ki in assay [1] above 0.1 µM. Moreover, the IC50 in assay [2] worked out at 13.4 µM.

Turning to `CN(CCCn1c(=O)oc2cc(Br)ccc21)Cc1ccccc1`, the Ki in assay [1] worked out at 0.0009 µM. In addition, the Ratio Ki in assay [3] amounted to 37. In assay [4], the Ratio is recorded as 63291. Besides, the IC50 in assay [2] was determined as 58.8 µM.

The compound `O=C1[C@@H]2Cc3ccccc3CN2C(=O)N1CCCN1Cc2ccccc2C1` had a Ki in assay [1] of 0.0053 µM. For the same compound, the Ratio Ki in assay [3] was found to be 78.

`CN(CCCn1c(=O)sc2ccc(Br)cc21)Cc1ccccc1`: the Ki in assay [1] stood at 0.0031 µM. In addition, the Ratio Ki in assay [3] stood at 35. Also, the Ratio in assay [4] stood at 8417. Further, the IC50 in assay [2] was determined as 26.5 µM.

`CN(CCCn1c(=O)sc2ccc(Cl)cc21)Cc1ccccc1` returned a Ki in assay [1] of 0.0047 µM. Besides, the Ratio Ki in assay [3] stood at 35. Further, in assay [4], the Ratio is on record as 2124. In addition, in assay [2], the IC50 was determined as 9.9 µM.

Regarding `Cc1nc2ccccc2n1CCCN(C)Cc1ccccc1`, the Ki in assay [1] is above 0.1 µM. For the same compound, in assay [2], the IC50 amounted to 50.2 µM.

Turning to `CN(CCCn1c(=O)oc2ccc(Br)cc21)Cc1ccccc1`, the Ki in assay [1] was found to be 0.0012 µM. Besides, the Ratio Ki in assay [3] was 13. Besides, the Ratio in assay [4] is 11463. The IC50 in assay [2] came to 14.2 µM.

With `CN(CCCn1c(=O)n(C)c2ccccc21)Cc1ccccc1`, the Ki in assay [1] was above 0.1 µM. Moreover, the IC50 in assay [2] was determined as 73.8 µM.

Compound `Cn1c(=O)n(CCCN2Cc3ccccc3C2)c2ccccc21` registered a Ki in assay [1] above 0.1 µM. The IC50 in assay [2] was above 100 µM.

`O=c1sc2cc(Br)ccc2n1CCCN1Cc2ccccc2C1` displayed a Ki in assay [1] of 0.0057 µM. For the same compound, the Ratio in assay [4] amounted to 5471. Moreover, the IC50 in assay [2] was determined as 31.4 µM.

In turn, `CN(CCCN1C(=O)CSc2ccc(Br)cc21)Cc1ccccc1` yielded a Ki in assay [1] of 0.0022 µM. Also, the Ratio Ki in assay [3] worked out at 22. In addition, the Ratio in assay [4] stood at 8631. Besides, the IC50 in assay [2] worked out at 18.7 µM.

Regarding `CN(CCCn1c(=O)sc2cc(Br)ccc21)Cc1ccccc1`, the Ki in assay [1] was found to be 0.0006 µM. In assay [3], the Ratio Ki worked out at 48. The Ratio in assay [4] is given as 23250. Moreover, in assay [2], the IC50 came out at 13.2 µM.

Regarding `O=c1oc2ccccc2n1CCCN1Cc2ccccc2C1`, the inhibition constant Ki in assay [1] was above 0.1 µM. In addition, the half-maximal inhibitory concentration (IC50) in assay [2] was above 100 µM.

As to `CN(CCCn1c(=O)sc2ccccc21)Cc1ccccc1`, in assay [1], the Ki was 0.0103 µM. Besides, the Ratio in assay [4] is reported as 973. For the same compound, in assay [2], the IC50 worked out at 10 µM.

`CN(CCCn1c(=O)oc2ccccc21)Cc1ccccc1` came in with a Ki in assay [1] above 0.1 µM. Moreover, the IC50 in assay [2] is above 100 µM.

The compound `CN(CCCn1c(=O)oc2ccc(Cl)cc21)Cc1ccccc1` gave a Ki in assay [1] of 0.0064 µM. Besides, in assay [3], the Ratio Ki was found to be 16. Moreover, in assay [4], the Ratio is 15500. For the same compound, the IC50 in assay [2] was above 100 µM.

In assay [1], `O=c1sc2ccccc2n1CCCN1Cc2ccccc2C1` registered a Ki of 0.0303 µM. Further, the Ratio in assay [4] is above 3000. Further, the IC50 in assay [2] is above 100 µM.

Consider `O=C1COc2ccc(Br)cc2N1CCCN1Cc2ccccc2C1`, for which the Ki in assay [1] was above 0.1 µM. Moreover, the IC50 in assay [2] is above 100 µM.

Regarding `CN(CCCN1C(=O)[C@@H]2Cc3ccccc3CN2C1=O)Cc1ccccc1`, in assay [2], the half-maximal inhibitory concentration (IC50) is above 100 µM.
